Measured values reported in ChEMBL document CHEMBL4715912, “Discovery of a novel series of indolinylpyrimidine-based GPR119 agonists: Elimination of ether-a-go-go-related gene liability using a hydrogen bond acceptor-focused approach” (Bioorg Med Chem, 2021).
Active and inactive are the calls of the source. No cut-off for these calls is given here.

Key:
Rattus norvegicus [1] = assay: Antidiabetic activity in po dosed N-STZ 1.5 rat assessed as reduction in glucose level pre-treated for 60 mins followed by 1.5 g/kg glucose treatment and measured up to 120 mins by OGTT; assay type: functional, organism-based; settings: dose 1-3 mg/kg, time min <=180
In short: (§1)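 Male N-STZ1.5 rats, 25–30 weeks old, fasted overnight, dosed orally with compound or 0.5% methylcellulose vehicle; 60 min later oral glucose load 1.5 g/kg. Tail-vein blood taken pre-dose, at 0, 10, 30, 60 and 120 min; plasma glucose by autoanalyzer, insulin by radioimmunoassay. AUC computed; mean ± SD, n = 6; one-tailed Williams' test.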

Rattus norvegicus [2] = assay: Antidiabetic activity in po dosed N-STZ 1.5 rat assessed as reduction in GHB level for 4 weeks; assay type: functional, organism-based; settings: dose 1-3 mg/kg
In short: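 Male N-STZ-1.5 rats kept under time-restricted feeding, treated for 4 weeks; GHb measured before and after treatment and expressed also as percentage change.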

[3] = AUC in rat at 1 mg/kg, po by LC/MS/MS analysis; assay type: ADME, organism-based; parameters: dose 1 mg/kg; settings: in vivo
In short: (§2)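 Cassette dosing, given by mouth at 1 mg/kg in 0.5% methylcellulose aqueous solution, with intravenous arm at 0.1 mg/kg, to non-fasted animals. Blood collected after dosing, plasma deproteinized and centrifuged, compound measured by LC/MS/MS.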

Rattus norvegicus [4] = assay: Antidiabetic activity in N-STZ 1.5 rat assessed as reduction in glucose level at 1 mg/kg, po pre-treated for 60 mins followed by 1.5 g/kg glucose treatment and measured up to 120 mins by OGTT; assay type: functional, organism-based; settings: time min <=180; in short: as §1
[5] = MRT in rat at 1 mg/kg, po by LC/MS/MS analysis; assay type: ADME, organism-based; settings: in vivo; in short: as §2
[6] = biological target: T1, glucose-dependent insulinotropic receptor (Mesocricetus auratus, UniProt A0A1U8CD06); assay: Agonist activity at GPR119 in glucose-induced golden hamster HIT-T15 cells assessed as increase in insulin secretion after 2 hrs by A1phaLISA; assay type: cell-based
T1 sequence (A0A1U8CD06 whole entry): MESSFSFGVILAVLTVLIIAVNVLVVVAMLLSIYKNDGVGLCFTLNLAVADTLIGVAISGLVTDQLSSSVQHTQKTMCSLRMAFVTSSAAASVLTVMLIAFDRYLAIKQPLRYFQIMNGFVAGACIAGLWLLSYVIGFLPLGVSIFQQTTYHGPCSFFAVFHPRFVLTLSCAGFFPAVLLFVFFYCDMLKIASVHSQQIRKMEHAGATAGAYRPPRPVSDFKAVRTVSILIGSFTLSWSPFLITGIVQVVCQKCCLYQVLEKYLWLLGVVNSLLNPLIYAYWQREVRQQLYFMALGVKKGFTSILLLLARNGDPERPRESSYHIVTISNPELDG
In short: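 HIT-T15 hamster β-cells seeded 5×10^4 cells/well, next day pre-incubated 2 h in KRBH buffer (0.2% BSA). Then exposed to compounds in KRBH with 0.2% fatty acid free BSA and 10 mmol/L glucose for 2 h at 37 °C; secreted insulin in supernatant quantified by AlphaLISA. EC50 reported from n = 2.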

Rattus norvegicus [7] = assay: Antidiabetic activity in N-STZ 1.5 rat assessed as increase in plasma insulin level at 1 to 3 mg/kg, po pre-treated for 60 mins followed by 1.5 g/kg glucose treatment and measured up to 120 mins by radioimmunoassay; assay type: functional, organism-based; settings: dose 1-3 mg/kg, time min <=180; in short: as §1
[8] = Total clearance in rat at 0.1 mg/kg, iv by LC/MS/MS analysis; assay type: ADME, organism-based; settings: in vivo
In short: (§3)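 Cassette intravenous dosing at 0.1 mg/kg to non-fasted animals. Plasma taken from blood samples, deproteinized and centrifuged, and compound levels in supernatant quantified by LC/MS/MS.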

[9] = biological target: T2, Glucose-dependent insulinotropic receptor (Homo sapiens, UniProt Q8TDV5); assay: Agonist activity at human GPR119 expressed in CHO cells co-expressing cyclic AMP response element incubated for 2 hrs by steady-glo luciferase assay; assay type: cell-based
T2 sequence (Q8TDV5 whole entry): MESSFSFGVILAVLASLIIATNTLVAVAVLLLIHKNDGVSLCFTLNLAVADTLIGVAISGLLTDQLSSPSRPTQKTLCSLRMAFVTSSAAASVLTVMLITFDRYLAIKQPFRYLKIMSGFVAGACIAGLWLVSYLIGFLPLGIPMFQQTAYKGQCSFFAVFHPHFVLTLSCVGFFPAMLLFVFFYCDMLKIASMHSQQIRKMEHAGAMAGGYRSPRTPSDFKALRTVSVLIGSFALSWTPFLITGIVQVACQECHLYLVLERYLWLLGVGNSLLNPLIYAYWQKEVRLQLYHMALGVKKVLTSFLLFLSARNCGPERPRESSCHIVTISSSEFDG
In short: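 CHO cells stably expressing human GPR119, seeded at 10,000 cells/well in MEM α with 500 µg/mL Geneticin overnight, then exposed to graded compound concentrations in MEM α/20 mmol/L HEPES/0.1% BSA for 2 h. cAMP-driven luciferase read with Steady-Glo. Response normalized between vehicle and a 10 µM reference agonist; EC50 as mean of n = 2.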

hERG (KCNH2) = hERG (KCNH2) (Homo sapiens, UniProt Q12809); assay: Inhibition of human ERG expressed in CHO cells at 10 uM incubated for 5 mins by patch-clamp assay relative to control; assay type: cell-based; settings: CHO cells expressing human ERG
In short: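 hERG-expressing CHO cells grown at 32 °C, recorded by population patch clamp after amphotericin B perforation; PBS with Ca/Mg outside, KCl/EGTA/HEPES pH 7.3 inside. Holding −80 mV, step to 40 mV 2 s, then −50 mV 2 s; peak tail current before and after 5 min compound exposure. Percent inhibition = 100 − post/pre × 100; mean ± SD, n = 4.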

[10] = Volume of distribution at steady state in rat at 0.1 mg/kg, iv by LC/MS/MS analysis; assay type: ADME, organism-based; settings: in vivo, read-out: Vdss; in short: as §3
[11] = Oral bioavailability in rat at 1 mg/kg by LC/MS/MS analysis; assay type: ADME, organism-based; settings: in vivo; in short: as §2
[12] = biological target: T3, Glucose-dependent insulinotropic receptor (Mus musculus, UniProt Q7TQP3); assay: Agonist activity at GPR119 in glucose-induced mouse L cells assessed as induction of GLP-1 secretion after 2 hrs by ELISA
T3 sequence (Q7TQP3 whole entry): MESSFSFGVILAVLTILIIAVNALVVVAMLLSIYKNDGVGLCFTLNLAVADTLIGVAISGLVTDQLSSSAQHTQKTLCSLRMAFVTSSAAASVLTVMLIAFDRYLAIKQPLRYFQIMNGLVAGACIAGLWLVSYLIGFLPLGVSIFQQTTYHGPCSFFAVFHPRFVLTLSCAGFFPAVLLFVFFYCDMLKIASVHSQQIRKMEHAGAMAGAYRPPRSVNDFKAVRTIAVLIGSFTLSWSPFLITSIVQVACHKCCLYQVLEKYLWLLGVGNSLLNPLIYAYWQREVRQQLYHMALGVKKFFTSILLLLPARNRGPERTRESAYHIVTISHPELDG
In short: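 GLUTag cells (murine L cell line) seeded at 1 × 10^4 cells/well on poly-L-lysine, switched to low-glucose DMEM overnight, washed with HBSS, then exposed to compounds in KRBH buffer with 0.2% fatty acid free BSA and 10 mmol/L glucose for 2 h at 37 °C. Active GLP-1 in supernatant by ELISA; EC50 from n = 2.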

Chain of hERG (KCNH2) (Q12809 whole entry): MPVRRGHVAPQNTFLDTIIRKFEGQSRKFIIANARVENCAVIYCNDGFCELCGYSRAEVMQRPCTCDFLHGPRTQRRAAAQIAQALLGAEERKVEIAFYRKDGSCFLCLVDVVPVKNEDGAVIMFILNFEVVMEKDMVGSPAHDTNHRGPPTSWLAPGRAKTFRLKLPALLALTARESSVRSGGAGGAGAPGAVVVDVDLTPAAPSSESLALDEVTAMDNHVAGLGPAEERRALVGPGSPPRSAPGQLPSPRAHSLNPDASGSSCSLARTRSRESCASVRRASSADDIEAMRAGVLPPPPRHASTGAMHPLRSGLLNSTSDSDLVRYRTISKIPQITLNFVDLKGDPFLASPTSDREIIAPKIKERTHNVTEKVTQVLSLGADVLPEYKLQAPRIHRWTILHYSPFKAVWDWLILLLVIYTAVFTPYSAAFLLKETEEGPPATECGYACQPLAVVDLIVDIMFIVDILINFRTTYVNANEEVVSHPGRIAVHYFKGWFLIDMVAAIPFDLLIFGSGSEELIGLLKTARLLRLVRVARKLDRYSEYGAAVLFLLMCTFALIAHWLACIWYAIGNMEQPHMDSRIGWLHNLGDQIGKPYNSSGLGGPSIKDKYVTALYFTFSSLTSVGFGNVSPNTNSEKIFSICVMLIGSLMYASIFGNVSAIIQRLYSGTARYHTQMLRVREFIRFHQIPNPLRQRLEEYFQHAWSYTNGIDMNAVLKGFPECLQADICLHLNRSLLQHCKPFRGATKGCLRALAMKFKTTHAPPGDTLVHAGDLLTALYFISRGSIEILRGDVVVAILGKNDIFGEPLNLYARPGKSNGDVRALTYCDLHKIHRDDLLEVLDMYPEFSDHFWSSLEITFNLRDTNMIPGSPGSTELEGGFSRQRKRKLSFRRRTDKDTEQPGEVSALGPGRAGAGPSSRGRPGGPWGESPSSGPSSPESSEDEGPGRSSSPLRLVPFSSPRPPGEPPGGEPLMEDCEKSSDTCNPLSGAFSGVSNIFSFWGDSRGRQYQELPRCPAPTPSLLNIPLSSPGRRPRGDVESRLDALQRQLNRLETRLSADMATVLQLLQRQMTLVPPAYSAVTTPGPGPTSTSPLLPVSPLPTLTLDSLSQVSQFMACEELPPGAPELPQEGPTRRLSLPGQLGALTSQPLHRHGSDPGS

CC(C)c1noc(N2CCC(Oc3cc(N4CCc5cc(N6CCC[C@H](O)C6=O)ccc54)ncn3)CC2)n1
Activity (Rattus norvegicus [1]): Dose-dependent effect | Activity (Rattus norvegicus [2]): Dose-dependent effect | AUC [3]: 1670 ng·h/mL | Activity (Rattus norvegicus [4]): Active | MRT [5]: 3.8 h | EC50 [6]: 25 nM | Activity (Rattus norvegicus [7]): Active | clearance [8]: 2.47 mL/min/kg | EC50 [9]: 16 nM | inhibition at 5 min, 10 µM (hERG (KCNH2)): 31% | Vd [10]: 0.332 L/kg | bioavailability [11]: 24% | EC50 [12]: 19 nM
